# Laboratory results from ChEMBL document CHEMBL1177719 (J Med Chem, 2010).
# The source made the active and inactive calls. The calls are words filed in the database; no cut-off is given here.
# What was measured:
# [1] = tested on: MCF7; assay: Cytotoxicity against human MCF7 cells assessed as cell survival at 20 ug/ml after 72 hrs by sulforhodamine B method; format: functional; details: MCF7, 72 h, read-out: Activity
# In short: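 Sulforhodamine B assay. KB or MCF7 cells plated with samples and held 72 h at 37 °C, 5% CO₂. Fixed 1 h in 10% trichloroacetic acid, stained with 0.4% SRB in 1% acetic acid, dye taken up in 10 mM Tris.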
# [2] = target: T1, Aromatase (Homo sapiens, UniProt P11511); details: read-out: INH
# T1 sequence (P11511 whole entry): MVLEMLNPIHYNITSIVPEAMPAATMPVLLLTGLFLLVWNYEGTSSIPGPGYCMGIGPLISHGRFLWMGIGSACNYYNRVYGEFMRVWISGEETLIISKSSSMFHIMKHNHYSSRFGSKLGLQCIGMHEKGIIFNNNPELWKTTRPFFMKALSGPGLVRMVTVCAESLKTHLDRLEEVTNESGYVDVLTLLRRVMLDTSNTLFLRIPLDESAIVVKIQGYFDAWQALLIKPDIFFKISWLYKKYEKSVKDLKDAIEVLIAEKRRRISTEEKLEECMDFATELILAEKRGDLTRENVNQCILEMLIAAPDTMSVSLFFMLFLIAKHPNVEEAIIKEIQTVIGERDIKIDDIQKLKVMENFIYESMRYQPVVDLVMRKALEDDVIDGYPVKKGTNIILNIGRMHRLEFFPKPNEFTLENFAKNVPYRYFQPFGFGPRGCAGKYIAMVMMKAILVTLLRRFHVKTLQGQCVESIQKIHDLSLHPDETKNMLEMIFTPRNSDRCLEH
# [3] = tested on: RAW264.7; assay: Inhibition of LPS-induced COX2 expression in mouse RAW264.7 cells at 34 uM treated 15 mins before LPS challenge measured after 18 hrs by Western blotting relative to control; format: functional
# In short: (§1)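 RAW 264.7 cells pretreated 15 min with compound (34 μM), then LPS 1 μg/mL for 18 h. Lysates (30 μg protein) run on 8% SDS-PAGE and transferred to PVDF. Blocked in 5% milk/TBST, probed for iNOS and COX-2 with HRP secondary, ECL detection, β-actin internal control. Band density relative to LPS-treated control; duplicate experiments.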
# [4] = Chemical stability assessed as degradation after 24 hrs by LC/MS/MS analysis; format: physicochemical
# In short: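 Compound held 24 h at 37 °C in RPMI 1640 culture medium, the medium used for the MCF7 uptake work; remaining amount sampled at 0, 12 and 24 h as % of starting level; three runs.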
# [5] = tested on: RAW264.7; assay: Inhibition of LPS-induced iNOS expression in mouse RAW264.7 cells at 34 uM treated 15 mins before LPS challenge measured after 18 hrs by Western blotting; format: functional, cell-based; in short: as §1
# [6] = tested on: HL-60; assay: Cell cycle arrest in human HL60 cells assessed as accumulation at sub-G1 phase at 34 uM after 24 hrs by flow cytometry; format: functional
# In short: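 HL-60 cells (2 × 10⁵/well) exposed to samples for 24 h, then stained with NIM-DAPI nuclear isolation medium. Read by flow cytometry under UV excitation; percentage of cells in subG₁ taken from the DNA histogram.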
# [7] = Inhibition of TNF-alpha-induced NF-kappaB activity expressed in HEK293 cells after 48 hrs by luciferase reporter gene assay; format: cell-based; details: HEK293, 48 h
# [8] = target: T2, Prostaglandin G/H synthase 1 (Ovis aries, UniProt P05979); assay: Inhibition of sheep seminal vesicles COX1 assessed as PGE2 production after 10 mins by ELISA
# T2 sequence (P05979 whole entry): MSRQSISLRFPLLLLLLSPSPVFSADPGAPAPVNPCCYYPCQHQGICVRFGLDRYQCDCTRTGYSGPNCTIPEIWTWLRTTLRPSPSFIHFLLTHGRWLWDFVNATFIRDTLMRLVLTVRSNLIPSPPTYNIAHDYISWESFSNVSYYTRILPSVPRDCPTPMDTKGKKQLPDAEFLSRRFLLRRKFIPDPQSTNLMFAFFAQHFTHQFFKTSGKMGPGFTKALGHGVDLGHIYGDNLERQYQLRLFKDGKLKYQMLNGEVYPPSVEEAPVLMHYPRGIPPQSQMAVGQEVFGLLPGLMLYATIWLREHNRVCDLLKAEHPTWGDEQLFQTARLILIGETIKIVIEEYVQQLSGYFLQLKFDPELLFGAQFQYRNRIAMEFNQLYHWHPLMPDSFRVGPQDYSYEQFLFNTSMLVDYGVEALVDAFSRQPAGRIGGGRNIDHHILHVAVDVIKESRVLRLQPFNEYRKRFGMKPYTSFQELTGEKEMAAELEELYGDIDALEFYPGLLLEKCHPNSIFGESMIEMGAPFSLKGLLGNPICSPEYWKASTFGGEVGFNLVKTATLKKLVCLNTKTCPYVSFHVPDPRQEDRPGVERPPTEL
# In short: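 Sheep seminal vesicle COX-1; reaction started with arachidonic acid, 10 min at room temperature, stopped with 27.8 μM indomethacin. PGE₂ quantified by competitive ELISA (PGE₂-acetylcholinesterase tracer, Ellman's reagent, 412 nm) against a PGE₂ standard curve. Result as % of solvent control; IC₅₀ from dose-response curves.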
# [9] = target: T3, Prostaglandin G/H synthase 2 (Homo sapiens, UniProt P35354); assay: Inhibition of human recombinant COX2 assessed as PGE2 production after 10 mins by ELISA
# T3 sequence (P35354 whole entry): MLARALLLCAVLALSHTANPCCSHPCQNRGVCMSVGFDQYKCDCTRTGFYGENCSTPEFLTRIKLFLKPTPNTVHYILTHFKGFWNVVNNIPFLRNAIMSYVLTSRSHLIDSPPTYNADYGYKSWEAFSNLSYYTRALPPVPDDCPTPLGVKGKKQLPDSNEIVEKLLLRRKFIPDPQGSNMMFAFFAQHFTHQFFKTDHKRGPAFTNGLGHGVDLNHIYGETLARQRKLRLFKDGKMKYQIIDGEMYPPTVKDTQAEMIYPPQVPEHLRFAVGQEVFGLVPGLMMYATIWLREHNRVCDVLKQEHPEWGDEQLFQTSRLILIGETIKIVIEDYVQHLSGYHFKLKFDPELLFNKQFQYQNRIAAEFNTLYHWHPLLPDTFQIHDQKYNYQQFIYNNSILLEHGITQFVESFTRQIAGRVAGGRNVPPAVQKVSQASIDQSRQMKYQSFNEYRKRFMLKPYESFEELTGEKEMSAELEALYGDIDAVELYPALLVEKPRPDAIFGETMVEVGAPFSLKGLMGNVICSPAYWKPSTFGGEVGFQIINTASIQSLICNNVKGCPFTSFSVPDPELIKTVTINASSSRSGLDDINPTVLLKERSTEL
# [10] = Antioxidant activity assessed as DPPH scavenging activity after 30 mins; format: functional
# [11] = tested on: MCF7; assay: Cellular uptake in human MCF7 cells assessed per millions cells at 50 uM after 24 hrs by LC/MS/MS analysis; format: ADME, cell-based; details: mcf7, 24 h
SMILES,viability at 20 µg/mL [1],inhibition at 34 µM [2],fold change (FC) [3],Stability [4],inhibition [5],Activity [6],IC50 [7],IC50 [8],IC50 [9],IC50 [10],Drug uptake [11]
O=S(=O)([O-])Oc1ccc(/C=C/c2cc(OS(=O)(=O)[O-])cc(OS(=O)(=O)[O-])c2)cc1.[K+].[K+].[K+],107%,28.5%,0.69,,,,,,,,
O=S(=O)([O-])Oc1ccc(/C=C/c2cc(O)cc(O)c2)cc1.[K+],103%,30.4%,,Stable,Active,2.22%,18.2 µM,5.55 µM,8.95 µM,,
O=S(=O)([O-])Oc1cc(O)cc(/C=C/c2ccc(O)cc2)c1.[K+],51.7%,28.2%,,,Active,,,3.6 µM,7.53 µM,219 µM,
O=S(=O)([O-])Oc1cc(/C=C/c2ccc(O)cc2)cc(OS(=O)(=O)[O-])c1.[K+].[K+],97.2%,20.5%,0.76,,,,,,,,Active
